Experiment [1] relates to Bacillus subtilis. In words: Antibiofilm activity against Bacillus subtilis MTCC 121 incubated for 24 hrs under static condition by crystal violet staining-based assay. It counts as functional. An outline of the steps:
(§1)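 Strains grown overnight in tryptone soy broth with 0.5% glucose. Compound (250 to 0) mixed with inoculum at 5 × 10^5 CFU/mL in polystyrene microtiter plates. Non-adherent cells washed off with PBS; wells stained with 0.1% crystal violet, dye solubilised in 95% ethanol, absorbance read at 540 nm. IC50 for 50% biofilm inhibition taken from dose-response curves. Triplicates, mean ± S.D.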

The test system of experiment [2] is Bacillus subtilis. Put plainly: Bactericidal activity against Bacillus subtilis MTCC 121 after 24 hrs. The format is functional. Particulars: MTCC 121, 24 h. An outline of the steps: (§2)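 Broth macrodilution in Mueller Hinton broth, compound serially diluted from 150 down to 0. Overnight bacterial culture added to a final 1.5 × 10^8 CFU/mL (0.5 McFarland), 24 h at 37 °C. Suspension then subcultured onto Mueller Hinton agar for 24 h at 37 °C. MBC is the lowest concentration killing the strain. Duplicates.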

Experiment [3] concerns Candida parapsilosis. Put plainly: Fungicidal activity against Candida parapsilosis MTCC 1744 after 24 hrs. The format is functional. The conditions noted are these: Lodderomyces parapsilosis, MTCC 1744, 24 h. An outline of the steps:
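Broth dilution in Mueller Hinton broth with serial compound concentrations from […]. Overnight Candida cultures added to a final 1.5 × 10^8 CFU/mL (0.5 McFarland). Incubated 24 h at 37 °C, then 10 µL of each tube plated on Mueller Hinton agar for 24 h at 37 °C. MFC taken as the lowest concentration that kills the strain. Run in duplicate.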

The subject of experiment [4] is Staphylococcus aureus. Put plainly: Antibacterial activity against Staphylococcus aureus MTCC 96 after 24 hrs by well diffusion method. It counts as functional. Particulars: MTCC 96, 24 h. An outline of the steps:
(§3)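 Bacteria spread (0.1 mL suspension) on Mueller-Hinton agar; 6.0 mm wells loaded with compound over a 250 to 0.48 per-well dose range, methanol as negative control. Incubated 24 h at 37 °C. MIC taken as the lowest concentration still giving an inhibition zone. Duplicates, mean reported.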
On the technique in general: A growth-free zone around the sample is the usual read-out of agar diffusion tests.

In experiment [5] the test system is Raoultella planticola. Put plainly: Bactericidal activity against Klebsiella planticola MTCC 530 after 24 hrs. Particulars: MTCC 530, 24 h. The format is functional. An outline of the steps:
as §2

The subject of experiment [6] is Bacillus subtilis. Put plainly: Antibacterial activity against Bacillus subtilis MTCC 121 after 24 hrs by well diffusion method. The format is functional. The conditions noted are these: MTCC 121, 24 h. An outline of the steps: as §3
Experiment [7] concerns Candida albicans. In words: Antifungal activity against Candida albicans MTCC 183 after 24 hrs by well diffusion method. Particulars: MTCC 183, 24 h. The format is functional. An outline of the steps: (§4)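 Candida/Issatchenkia lawns (0.1 mL suspension) on Mueller-Hinton agar; 6.0 mm bored wells receive compound across a 250 to 0.48 per-well dose range, methanol as negative control. Plates kept 24 h at 30 °C. MIC is the lowest concentration producing a visible inhibition zone. Duplicate runs, mean values.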

The subject of experiment [8] is Candida albicans. Put plainly: Fungicidal activity against Candida albicans MTCC 854 after 24 hrs. The format is functional. Particulars: MTCC 854, 24 h. An outline of the steps: (§5)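 Candida grown overnight in Mueller Hinton broth. Compound serially diluted in the same broth from 150 to 0 and inoculated to a final 1.5 × 10^8 CFU/mL (0.5 McFarland), then 24 h at 37 °C. Tube contents plated onto Mueller Hinton agar for 24 h at 37 °C. MFC is the lowest concentration killing the yeast. Duplicates.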

The test system of experiment [9] is Candida albicans. In words: Antifungal activity against Candida albicans MTCC 227 after 24 hrs by well diffusion method. It counts as functional. The conditions noted are these: MTCC 227, 24 h. An outline of the steps: as §4
The test system of experiment [10] is Candida albicans. Put plainly: Fungicidal activity against Candida albicans MTCC 3018 after 24 hrs. It counts as functional. Particulars: MTCC 3018, 24 h. An outline of the steps: as §5
The nature of experiment [11]: Antifungal activity against Candida krusei MTCC 3020 after 24 hrs by well diffusion method. It counts as functional. Particulars: Pichia kudriavzevii. An outline of the steps:
as §4

The test system of experiment [12] is Raoultella planticola. In words: Antibiofilm activity against Klebsiella planticola MTCC 530 incubated for 24 hrs under static condition by crystal violet staining-based assay. The format is functional. An outline of the steps:
as §1

The subject of experiment [13] is Candida albicans. Put plainly: Antifungal activity against Candida albicans MTCC 854 after 24 hrs by well diffusion method. It counts as functional. The conditions noted are these: MTCC 854, 24 h. An outline of the steps:
as §4

Experiment [14] relates to Pichia sporocuriosa. In words: Antifungal activity against Issatchenkia hanoiensis MTCC 4755 after 24 hrs by well diffusion method. The format is functional. Particulars: MTCC 4755, 24 h. An outline of the steps:
as §4

Experiment [15] has as its system Candida albicans. Put plainly: Antifungal activity against Candida albicans MTCC 4748 after 24 hrs by well diffusion method. It counts as functional. Particulars: MTCC 4748, 24 h. An outline of the steps: as §4
Experiment [16] relates to Candida albicans. Put plainly: Antifungal activity against Candida albicans MTCC 3018 after 24 hrs by well diffusion method. The format is functional. Particulars: MTCC 3018, 24 h. An outline of the steps:
as §4

Experiment [17] in a line: Cytotoxicity against human SKOV3 cells assessed as cell growth inhibition by MTT assay. It counts as functional, cell-based. The conditions noted are these: SK-OV-3. Background: Tetrazolium dyes change colour on reduction, which living cells bring about.

Each structure is given as a SMILES string. ≈ marks a conversion by molar mass, not a printed value.

Data on one compound can be found in ChEMBL document CHEMBL3853298, “Total synthesis and in vitro bioevaluation of clavaminols A, C, H & deacetyl clavaminol H as potential chemotherapeutic and antibiofilm agents” (Eur J Med Chem, 2016).

For orientation: IC50 means the concentration that gives 50% inhibition. The term MBC denotes the smallest concentration meeting the test's criterion for killing. High values mean weaker bactericidal potency, low ones greater bactericidal potency. As usually defined, the MFC is the lowest tested concentration that kills the fungus rather than only halting it. For orientation: MIC means the lowest concentration that inhibits growth of the organism.

As to `CCCCCCCCC[C@H](O)[C@@H](C)N` [CLAVAMINOL A], the IC50 was found to be 4.3 mg/L (≈ 21.4 µM) in [1], 8.6 mg/L (≈ 42.7 µM) in [12] and 12.5 µM in experiment [17]. In addition, the MBC in experiment [2] and in [5] was 15.6 mg/L (≈ 77.5 µM) throughout. The results for the MFC in [3], in experiment [8] and in experiment [10] were 62.5 mg/L (≈ 310 µM), 31.2 mg/L (≈ 155 µM) and 31.2 mg/L (≈ 155 µM), respectively. Moreover, the MIC in experiment [4] was found to be 7.8 mg/L (≈ 38.7 µM); in experiment [6] it was 7.8 mg/L (≈ 38.7 µM); in experiment [7], 31.2 mg/L (≈ 155 µM); in experiment [9], 31.2 mg/L (≈ 155 µM); in experiment [11], 7.8 mg/L (≈ 38.7 µM); in experiment [13], 15.6 mg/L (≈ 77.5 µM). Moreover, the MIC in experiment [14] was found to be 31.2 mg/L (≈ 155 µM); in [15], 31.2 mg/L (≈ 155 µM); in experiment [16], 15.6 mg/L (≈ 77.5 µM).
